# Experimental data gathered from unrelated publications.
# Compare with care: the assays were run in different laboratories.
# Target: Serine/threonine-protein kinase ULK2 (ULK2, Homo sapiens, UniProt Q8IYT8)
SMILES,test,system,conditions,endpoint,value
CCN(CC)c1ccc(C2=NNC(=O)CC2C)cc1[N+](=O)[O-] (stereo not shown),"enzyme activity, inhibitor",,10 µM,remaining activity,97%
CS(=O)(=O)Nc1cccc(-c2csc(NC(=O)CSc3nc4nccnc4c(=O)n3CCc3ccccc3)n2)c1,"enzyme activity, inhibitor",,10 µM,inhibition,-2%
Nc1c(C(=O)NCc2ccc(C(=O)NCCCC3CCCCC3)cc2)cnn1-c1ccccc1,"cell-free assay, competition with immobilised ligand",,0.1 µM,remaining binding,100%
C[S+]([O-])c1ccc(-c2nc(-c3ccncc3)c(-c3ccc(F)cc3)[nH]2)cc1 (stereo not shown),cell-free assay,,0.5 µM,remaining signal,83.5%
C=CC(=O)Nc1cc(Nc2nccc(Nc3cc(Cl)c(F)cc3C(C)(C)O)n2)c(OC)cc1N1CC[C@@H](N(C)C)C1,"enzyme activity, inhibitor",,1 µM,inhibition,-2%
CN(C(=O)c1ccccc1)c1cc(N(C)c2ccc3c(c2)CCc2ccc(C(=O)NCCN4CCOCC4)cc2C3=O)ccc1F,"cell-free assay, competition with immobilised ligand",,1 µM,remaining binding,100%
COc1cc(Cl)c(C(=O)N[C@@H](CN[C@H]2CC[C@@H](N)CC2)Cc2ccc(C#N)cc2)cc1-c1ccc(CN[C@H](C)c2ccc(C)cc2)o1,"enzyme activity, inhibitor",,1 µM,remaining activity,94%
Cc1nc(C2CCN(C(=O)c3ccc(OC(F)(F)F)cc3N)CC2)c2ncc(N3CCN(C)CC3)cc2n1,"cell-free assay, competition with immobilised ligand",,1 µM,remaining binding,100%
O=C(Nc1cnn(-c2csc(C(=O)NC3COC3)c2)c1)Nc1c(F)cccc1Cl,"enzyme activity, inhibitor",,5 µM,remaining activity,105%
COc1cc2c(Nc3ccc(Br)cc3F)ncnc2cc1OCC1CCN(C)CC1,cell-free assay,,0.5 µM,remaining signal,108%
CCN1CCN(Cc2ccc(NC(=O)c3ccc(C)c(Oc4ccnc5[nH]ccc45)c3)cc2C(F)(F)F)CC1,"target engagement in cells, inhibitor, chemoproteomics",Huh-7,10 µM,inhibition,-13.4%
Cc1cc(NC(=O)c2cccc3cc(-c4cccc5[nH]nc(N)c45)ccc23)ccc1F,"enzyme activity, inhibitor",,0.1 µM,activity vs control,105%
O=C1NC(=O)c2cc(Nc3ccc(F)cc3)c(Nc3ccc(F)cc3)cc21,cell-free assay,,0.5 µM,remaining signal,84.7%
C[C@@H](c1cccc(C#N)c1)n1cc(Cl)cc(C(N)=O)c1=N,"cell-free assay, competition with immobilised ligand",,1 µM,remaining binding,89%
Cc1ccc(C(=O)Nc2ccc(CN3CCN(C)CC3)c(C(F)(F)F)c2)cc1C#Cc1cnc2cccnn12,"enzyme activity, inhibitor",,23.5 nM,remaining activity,94%
Cc1ccc(C(=O)NCc2ccsc2)cc1C#Cc1cn(C(C)C)c2ncnc(N)c12,"enzyme activity, inhibitor",,1 µM,activity vs control,92%
FC(F)(F)Oc1cccc(-c2cnc3ccc(-c4ccncc4)nn23)c1,"enzyme activity, inhibitor, radiometric",,1 µM,activity vs control,110%
COc1cc(-c2cn(C3CCc4ccccc4N(CC(F)(F)F)C3=O)nn2)ccc1-n1ccc(C)n1 (stereo not shown),"cell-free assay, competition with immobilised ligand",,1 µM,remaining binding,88%
Cc1ccc(NC(=O)c2ccc(C)c(C(F)(F)F)c2)cc1C#Cc1nn(C2CCC(O)CC2)c2ncnc(N)c12 (stereo not shown),cell-free assay,,10 µM,remaining signal,100%
Nc1ncnc2occ(-c3ccc(NC(=O)Nc4cc(C(F)(F)F)ccc4F)cc3)c12,"cell-free assay, inhibitor",,20 µM,remaining signal,8.8%
O=C(NCc1ncc(C(F)(F)F)cc1Cl)c1ccc2c(c1)C1(CCS(=O)(=O)CC1)[C@H](C1CC1)N2S(=O)(=O)c1ccc(F)cc1,"cell-free assay, competition with immobilised ligand",,1 µM,remaining binding,58%
CCCOc1ccc(OC)c(F)c1C(=O)c1ccc(C(=O)N[C@@H]2CNC[C@H]2NC(=O)c2ccc3[nH]ncc3c2)cc1,"enzyme activity, inhibitor",,10 µM,remaining activity,101%
